High-throughput results from PubChem.
MrgX1 PAM: allosterically activates human MrgX1 receptor signaling; Q96LB2; MrgX1-HEK293, Fluo-4 calcium flux, FDSS; stronger effect = higher value; B-score at 10 µM; hit rate 0.63% among 310,000;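 active = plate-corrected calcium response at least 3 library SD above typical, normal starting fluorescence, not activating the receptor alone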;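 note: compound read alongside a low EC10 to EC30 dose of BAM8-22 agonist; peak minus trough fluorescence over baseline measured at the second addition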
Target sequence (Q96LB2 whole entry, looked up): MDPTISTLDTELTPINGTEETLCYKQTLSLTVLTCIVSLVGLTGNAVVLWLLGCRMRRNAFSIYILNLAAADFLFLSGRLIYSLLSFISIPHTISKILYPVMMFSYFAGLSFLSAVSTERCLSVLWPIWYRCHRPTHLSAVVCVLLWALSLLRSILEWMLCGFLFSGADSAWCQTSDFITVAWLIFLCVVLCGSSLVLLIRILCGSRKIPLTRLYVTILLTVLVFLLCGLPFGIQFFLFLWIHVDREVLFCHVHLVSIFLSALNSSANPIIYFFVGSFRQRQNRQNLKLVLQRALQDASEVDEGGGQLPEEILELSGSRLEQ
MrgX1 ag: human MrgX1 receptor agonism, primary screen | Q96LB2 | MrgX1-HEK293 cells, Fluo-4 calcium fluorescence, agonist mode; stronger effect = higher value | B-score at 10 µM | hit rate 0.44% among 310,000;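 active = calcium response B-score plate-corrected fluorescence ratio at least 3 library SD, with starting fluorescence B-score inside 5 SD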
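Material – MrgX1-expressing HEK293 cells · Input – 15,000 cells seeded per well · Dosing – compound as first of three additions · Times – overnight seeding, then 1 h dark dye loading · Measured by – kinetic Fluo-4 NW fluorescence of intracellular calcium · Read-out – B-scored fluorescence response ratio · Benchmarks – positive and negative control wells on each plate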
RGS4 act: RGS4 potentiation or activation | HEK293 M3R/inducible RGS4, carbachol calcium flux Fluo4; stronger effect = lower value | B-score at 10 µM | hit rate 0.92% among 310,000 | AID 463111;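 active = B-score of the integrated calcium signal more than 4 SD below the library mean, with starting fluorescence not abnormally high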;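 note: negative B-score means reduced calcium response which marks RGS4 activation or potentiation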
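test system = M3R-expressing HEK293 line, RGS4 induced by doxycycline | probe or stimulus = carbachol at ECmax as muscarinic agonist stimulus | timing = dye loading 30 min 37 °C, buffer rest 30 min RT | signal = calcium dye Fluo4 fluorescence | evaluation = B score from integrated fluorescence ratio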
MrgX1 antagonist: human MrgX1 receptor antagonism, primary screen. AID 588676. B-score at 10 µM. hit rate 1.3% among 310,000. MRGX1-HEK293 calcium flux, Fluo-4, BAM8-22 antagonism; stronger effect = lower value. Q96LB2;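 active = calcium-response B-score plate-corrected more than 3 library SD below zero, starting fluorescence within 5 deviations, no agonist response on first addition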;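 note: peak minus trough fluorescence over baseline after final BAM8-22 challenge near maximal dose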
RGS4 block: human RGS4 inhibition; P49798; HEK293 M3R/RGS4 inducible, Fluo-4 calcium flux; stronger effect = higher value; triggered by carbachol at its EC20; B-score at 10 µM; hit rate 0.45% among 310,000;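 active = B-score, a plate-corrected calcium signal, over three deviations above library mean, with baseline fluorescence within five deviations of library mean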;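 note: RGS4 expression induced by doxycycline in cells with stable M3 receptor; B-score is computed from the integrated fluorescence ratio over baseline after carbachol; higher B-score means a larger calcium signal and so more RGS4 inhibition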
Target sequence (P49798 whole entry, looked up): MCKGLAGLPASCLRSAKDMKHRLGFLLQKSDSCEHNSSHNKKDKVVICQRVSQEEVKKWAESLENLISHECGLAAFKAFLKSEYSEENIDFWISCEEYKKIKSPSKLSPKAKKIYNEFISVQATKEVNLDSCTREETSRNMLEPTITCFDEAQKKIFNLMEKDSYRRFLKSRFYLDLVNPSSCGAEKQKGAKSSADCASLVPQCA
MrgX1 PAM conf: confirmation of human MrgX1 receptor positive allosteric modulators. shares compounds with MrgX1 PAM. MrgX1-HEK293, Fluo-4 calcium fluorescence, FDSS. activation (ratio percentage), % at 10 µM. hit rate 13% among 1,200;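 active = ratio at least 3 SD above the weak peptide control, stable starting fluorescence, no direct agonism earlier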;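 note: compound followed by low BAM8-22 agonist challenge near EC20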
MrgX1 antag conf: reconfirmed antagonist of human MrgX1 receptor signaling; shares compounds with MrgX1 antagonist; MrgX1-HEK293, BAM8-22 calcium flux, Fluo-4; stronger effect = lower value; remaining BAM8-22 calcium response % of control (stronger effect = lower value), % at 10 µM; hit rate 19% among 2,300; AID 602420;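 active = remaining agonist calcium response no higher than 100% minus 3 SD of agonist-only control wells, with starting fluorescence near control levels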;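 note: agonist BAM8-22 given at a near maximal EC90 to ECmax level; peak minus minimum fluorescence divided by baseline after agonist addition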
HEK293 Ca flux: MrgX1 antagonist counter-screen hit in parental HEK293 cells; shares compounds with MrgX1 antagonist; Fluo-4 calcium fluorescence, FDSS; fluorescence ratio F(max-min)/F0 at 10 µM; hit rate 2% among 4,000;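 active = duplicate-averaged calcium fluorescence ratio at least three times the standard deviation of buffer wells, a nonspecific response in parental cells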
HEK293 Ca counter: counter-screen for MrgX1 allosteric activators: effect in parental HEK293 cells; shares compounds with MrgX1 antagonist; hit rate 0.4% among 4,000; fluorescence ratio F(max-min)/F0 at 10 µM; parental HEK293 calcium flux, Fluo-4 fluorescence ratio; stronger effect = higher value;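 active = calcium fluorescence ratio, averaged over duplicates, at least 3 SD of the buffer-well ratio, meaning a nonspecific response in receptor-free cells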;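 note: untransfected parental HEK293 lacking MrgX1 used as counterscreen for MrgX1 allosteric activators; fluorescence change taken during the second addition on a kinetic imager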
HEK293 Ca cntr2: counter-screen for MrgX1 activators: effect in parental HEK293 cells; fluorescence ratio F(max-min)/F0 at 10 µM; AID 624115; Fluo-4 calcium fluorescence (FDSS); stronger effect = higher value; hit rate 8.7% among 4,000; shares compounds with MrgX1 antagonist;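 active = calcium fluorescence ratio at least three times the spread of buffer wells, meaning a non-specific response in parental cells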
Starred values were filed as active, the others as inactive; i = inactive; x = no result given. In the library only some 3.5% were active in any assay of this set; here they are far more common.

SMILES	MrgX1 PAM	MrgX1 ag	RGS4 act	MrgX1 antagonist	RGS4 block	MrgX1 PAM conf	HEK293 Ca flux	HEK293 Ca counter	HEK293 Ca cntr2	others
Cc1ccc2ncnc(Oc3ncccc3NC(=O)C(C)(C)C)c2c1	i	i	i	i	i	x	x	x	x
c1ccc(-c2ccc(CNC3CC3)cc2)cc1	i	i	i	i	i	x	x	x	x
CC(=O)COc1cc2c(-c3cc4ccccc4o3)cc(=O)oc2cc1C	i	i	i	i	i	x	x	x	x
CN(Cc1ccccc1F)C(=O)CNC(=O)Cc1cccc2ccccc12	i	i	i	i	i	x	x	x	x
COc1cccc(C(=O)COc2cccc(NC(=O)c3ccco3)c2)c1	6.6*	i	i	i	i	i	i	i	i
CCCCNc1ncnc2sc3c(c12)CCN(CCC)C3	i	i	i	i	i	x	x	x	x
C/C(=C\C(=O)c1ccccc1)NCc1ccc(F)cc1	7.4*	i	i	i	i	i	i	i	i
O=C(O)C1CC=CCC1C(=O)Nc1ccc(N2CCN(Cc3ccccc3)CC2)cc1 (stereo not drawn)	7.4*	i	i	i	i	i	i	i	i
ON=C1c2cc(OCCN3CCCCC3)ccc2-c2ccc(OCCN3CCCCC3)cc21	i	i	i	i	i	x	x	x	x
COc1ccc2nc(NC(=S)N(C)C)sc2c1	12*	i	i	i	i	i	i	i	i
Cn1c(-c2sccc2OCc2ccc(Cl)cc2Cl)n[nH]c1=S	9.9*	i	i	i	i	i	i	i	i
Cc1cccc(NS(=O)(=O)c2c(C)nc3scc(C)n3c2=O)c1	21*	i	i	i	i	i	i	i	i
OC[C@H]1O[C@@H](n2cnc3c(Nc4ccccc4)ncnc32)[C@H](O)[C@@H]1O	7.1*	i	i	i	i	i	i	i	i
Cc1cccc2cc(CN(C(=O)c3cnccn3)C3CCCCC3)c(Cl)nc12	20*	i	i	i	i	i	i	i	i
Cc1ccc(-c2cc(C(=O)Nc3cccnc3)c3ccccc3n2)o1	i	i	i	i	i	x	x	x	x
Cc1ccc2c(c1)C(=O)C(=O)N2CC(=O)Nc1ccccc1NC(=O)c1ccccn1	15*	i	i	i	i	i	i	i	i
O=S(=O)(Nc1nc2ccccc2s1)c1ccc(Cl)s1	9.1*	i	i	-5.3*	i	i	i	i	i	MrgX1 antag conf=i
Cc1ccncc1C(N)=O	8.1*	i	i	i	i	i	i	i	i
COc1ccc(-c2csc(=NCCO)n2-c2ccccc2)cc1	8.7*	i	i	-5.8*	i	20%*	i	i	i	MrgX1 antag conf=i
CCOC(=O)C1=C(CC)Nc2ccccc2N=C1NC(=O)c1ccc(S(=O)(=O)N2CCCC2)cc1	i	i	i	i	i	x	x	x	x
CC(C)(C)NC(=S)NCc1ccncc1	i	i	i	i	i	x	x	x	x
COc1ccc(OC)c(S(=O)(=O)Nc2ccc(OCC(=O)O)cc2)c1	i	i	i	i	i	x	x	x	x
CCOc1ccc(-c2nnc(NC(=O)C3CCCC3)o2)cc1	i	i	i	i	i	x	x	x	x
CCOC(=O)C(=O)Nc1nnc(CCc2ccccc2)s1	7.7*	i	i	i	i	i	i	i	i
COc1cc(-c2noc(C)c2-c2ccc(N(C)C)nc2)cc(OC)c1OC	7.7*	i	i	-5*	i	i	i	i	i	MrgX1 antag conf=i
SMILES	MrgX1 PAM	MrgX1 ag	RGS4 act	MrgX1 antagonist	RGS4 block	MrgX1 PAM conf	HEK293 Ca flux	HEK293 Ca counter	HEK293 Ca cntr2	others
CC(=O)c1ccc(-n2c(CCC(=O)O)ccc2-c2cccs2)cc1	i	i	i	i	i	x	x	x	x
CC(C)(C)C(=O)[C@@H]1[C@@H]2C(=O)N(C3CCCCC3)C(=O)[C@@H]2[C@H]2c3ccccc3C=CN12	7*	i	x	i	x	i	i	i	i
COc1ccc(NC(=O)C(NC(C)=O)C(=O)Nc2ccc(F)cc2)cc1 (stereo not drawn)	i	i	i	i	i	x	x	x	x
CN1CCc2c(OCC(=O)N3CCC(Cc4ccccc4)CC3)cccc2C1=O	9.8*	i	i	i	i	i	i	i	i
C#CC(CC)(CC)NC(=S)Nc1cccc(C(C)=O)c1	8.3*	i	i	i	i	i	i	i	i
CCOc1ccc2[nH]cc(C(=O)NCc3ccccc3)c(=O)c2c1	i	i	i	i	i	x	x	x	x
CC(C)(C)OC(=O)N1CCC(CNC(=O)c2ccc(F)cc2)CC1	35*	i	i	i	i	i	i	i	i
Cc1cccc(N(C(=O)c2csnn2)C(C(=O)NC2CCCCC2)c2ccccn2)c1C (stereo not drawn)	i	i	i	i	i	x	x	x	x
Cc1ccc(-c2csc(N=C(N)N)n2)cc1	7*	i	i	i	i	i	i	i	i
COc1cc(SC)ccc1C(=O)NCc1ccc(C)cc1	6.5*	i	i	i	i	i	i	i	i
CC1(C)CC(=O)c2c(O)cc(OCC(=O)Nc3ccc(S(N)(=O)=O)cc3)cc2O1	i	i	i	i	i	x	x	x	x
CCOC(=O)c1nn(-c2ccc(F)cc2)cc1O	8.4*	i	i	i	i	i	i	i	i
CCCCN1C(=O)C(NC(C)=O)c2cc(Br)ccc21 (stereo not drawn)	i	i	i	i	i	x	x	x	x
O=C1CC(c2ccc3c(c2)OCO3)Sc2nc3ccccc3n21 (stereo not drawn)	7.5*	i	i	i	i	i	i	i	i
